Compound activity (PubChem BioAssay)
Most compounds without a hit are left out; they make up all but 3.5% or so of the library.
esBAF inh: inhibitors of esBAF chromatin remodeling in mouse ES cells; Bmi1-luciferase knock-in reporter, 24 h; 100% = twice the neutral-well signal; reporter increase, % at 12.5 µM; 350,000 compounds, 2% hits; AID 602393; in the data active = activation above about 40%; inconclusive = no clear call, values can overlap the other calls;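 note: a rise in the Bmi1 reporter signal indicates esBAF inhibition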
MITF TRPM1 HTS: activators of MITF-driven TRPM1 promoter activity in SK-MEL-5 cells | SK-MEL-5 TRPM1-promoter luciferase, 24 h; % of positive control, neutral wells = 0 | 300,000 compounds, 0.75% hits | activation, % at 12.5 µM;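 active = mean activation of at least 80% with every replicate also reaching 80%; inconclusive = mean reaches 80% but some replicate falls short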
ERAP1 HTS inh: ERAP1 (human) enzyme inhibition | 340,000 compounds, 0.15% hits | recombinant ERAP1, Leu-AMC fluorescence, 60 min | Q9NZ08 | inhibition, % at 10.7 µM | AID 652197;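 active = mean replicate inhibition of at least 30%, or all replicates individually reaching that 30% level; inactive = mean below 30% and not every replicate reaching it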
Target sequence (Q9NZ08 whole entry, looked up): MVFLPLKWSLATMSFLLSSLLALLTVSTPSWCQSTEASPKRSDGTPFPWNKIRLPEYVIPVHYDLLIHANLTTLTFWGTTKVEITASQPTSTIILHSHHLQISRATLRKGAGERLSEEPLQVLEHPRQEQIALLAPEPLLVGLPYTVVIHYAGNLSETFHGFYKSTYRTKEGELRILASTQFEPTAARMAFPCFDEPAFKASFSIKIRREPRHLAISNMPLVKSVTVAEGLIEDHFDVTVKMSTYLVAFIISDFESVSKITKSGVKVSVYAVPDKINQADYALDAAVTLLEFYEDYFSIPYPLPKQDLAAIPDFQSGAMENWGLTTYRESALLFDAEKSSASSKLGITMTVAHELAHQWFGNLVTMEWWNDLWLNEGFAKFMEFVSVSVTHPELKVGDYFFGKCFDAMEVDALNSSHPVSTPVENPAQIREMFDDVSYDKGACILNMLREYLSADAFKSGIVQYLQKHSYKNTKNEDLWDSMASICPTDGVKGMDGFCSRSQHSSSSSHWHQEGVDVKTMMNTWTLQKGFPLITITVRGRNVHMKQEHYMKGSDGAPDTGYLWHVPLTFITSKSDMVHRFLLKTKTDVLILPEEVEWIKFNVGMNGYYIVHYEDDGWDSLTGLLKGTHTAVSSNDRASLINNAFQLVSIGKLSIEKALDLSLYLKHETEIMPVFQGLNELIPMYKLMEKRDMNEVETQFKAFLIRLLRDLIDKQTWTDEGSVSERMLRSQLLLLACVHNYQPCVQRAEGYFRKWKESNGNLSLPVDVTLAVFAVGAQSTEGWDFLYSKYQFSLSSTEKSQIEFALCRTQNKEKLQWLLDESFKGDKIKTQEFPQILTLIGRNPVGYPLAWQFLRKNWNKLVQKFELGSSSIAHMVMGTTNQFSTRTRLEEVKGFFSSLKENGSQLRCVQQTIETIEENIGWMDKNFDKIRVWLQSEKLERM
Cneo AK release: Cryptococcus neoformans lysis via adenylate kinase release; 360,000 compounds, 0.2% hits; lysis activity, % at 15 µM; C. neoformans lysis, adenylate kinase release luminescence, 4 h; normalised: neutral wells 0, clomiphene wells 100;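 active = mean lysis activity across replicates of at least 80%, whatever share of replicates individually reach that level; inactive = mean lysis activity below 80%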
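Test system: log-phase Cryptococcus neoformans yeast cells; Quantity: yeast cell density of 5 × 10^6 cells/mL; Buffer or medium: YPD; Doses: single compound concentration per well; Timing: 4 h at 37 °C static, read 1 h later; Measured by: AK luminescence; Read-out basis: lysis from increased AK signal; Control set: Clomiphene as positive control.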
Wnt act: Wnt/beta-catenin pathway activation; AID 743398; Wnt/beta-catenin reporter cell assay, activator, plate reader; 300,000 compounds, 1.2% hits; activation, % at 9.35 µM; in the data active = activation above about 30%, passing the limit was not always enough; inconclusive = no clear call, values can overlap the other calls
HIV Env fusion: inhibitors of HIV Env-mediated cell fusion; HeLa-JRFL Env/CEM21 cell fusion, luciferase; inhibition, % at 12.3 µM; 360,000 compounds, 1.1% hits; AID 651610;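 active = mean replicate inhibition score of at least 50 and every replicate individually at or above 50; inconclusive = only one of the two criteria met; inactive = mean below 50 and not all replicates reaching 50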
Hits are given with their value; i = inactive; ? = inconclusive; nt = no result given; [ ] = dose if it differs, or a comment.

SMILES	esBAF inh	MITF TRPM1 HTS	ERAP1 HTS inh	Cneo AK release	Wnt act	HIV Env fusion
CN(C)S(=O)(=O)c1ccc(C(=O)OCCc2ccccc2)cc1	i	i	i	i	i	i
COc1ccccc1-c1ccc2c(c1)C(C)(Cc1ccc(Cl)cc1)C(=O)N2 (stereo unspecified)	i	nt	i	i	i	i
COc1ccc2c3c(n(C)c2c1)[C@H](CO)N(C(=O)CC1CC1)CC31CCN(C(=O)C2CC2)CC1	nt	nt	i	nt	nt	nt
C[C@@H]1CN([C@H](C)CO)C(=O)c2cc(NS(=O)(=O)c3ccc(F)cc3)ccc2O[C@@H](C)CCCCO[C@@H]1CN(C)S(C)(=O)=O	i	nt	i	i	nt	i
COCC#Cc1ccc2c(c1)O[C@H](CN(C)S(=O)(=O)c1ccc(OC)cc1)[C@H](C)CN([C@H](C)CO)S2(=O)=O	i	nt	i	87.1	nt	nt
Cc1ccc(C)n1-n1cnc2sc(-c3ccccc3)cc2c1=O	i	i	nt	i	nt	nt
Cc1ccc(S(=O)(=O)N(C)C[C@@H]2OCCCC[C@H](C)Oc3ccc(NC(=O)c4ccccc4)cc3C(=O)N([C@@H](C)CO)C[C@H]2C)cc1	i	nt	i	i	nt	i
COc1ccc(-c2coc3c(C(=O)NCc4cccc(Cl)c4)cccc23)c(C)c1	i	nt	i	i	i	?
O=C(C[C@@H]1C=C[C@@H](NS(=O)(=O)c2cccc(F)c2)[C@@H](CO)O1)NCc1ccc2c(c1)OCO2	i	nt	i	i	nt	i
COc1ccc(O)c(/C=N/NC(=O)c2cccc(N3CCCC3=O)c2)c1	i	i	i	i	i	i
CCNC(=O)C[C@H]1CC[C@H](NC(=O)NC2CCCCC2)[C@H](CO)O1	i	nt	i	i	nt	i
O=C(CN1CCN(c2ncc(C(F)(F)F)cc2Cl)CC1)N1CCN(c2ncc(C(F)(F)F)cc2Cl)CC1	nt	i	i	i	nt	95
O=c1[nH]c2c(c(=O)[nH]1)CCCCCC2	i	i	i	i	i	i
CCn1c(O)c(/C=C2\C=Nc3ccccc32)sc1=O	77	i	i	i	39	i
CC1(C(=O)Nc2nc3ccccc3s2)CC1(Br)Br (stereo unspecified)	?	82.9	i	i	i	i
COc1cccc(CN(Cc2ccccc2F)S(=O)(=O)c2ccc(S(=O)(=O)NCc3ccccc3)cc2)c1	nt	i	nt	nt	nt	68
O=C(O)c1cccc(CN2C(=O)SC(Nc3cccc4ccccc34)C2=O)c1 (stereo unspecified)	i	i	i	i	40	i
O=C(CNc1ccccc1)N/N=C/c1ccc2c(c1)OCO2	i	i	i	nt	i	i
CCCNC(=O)N1C[C@H](O)COC[C@H]2O[C@@H](CC(=O)NCc3ccc(Cl)c(Cl)c3)CC[C@@H]21	i	nt	i	i	nt	i
CCOC(=O)c1ccc2nc(NC(=O)c3ccco3)sc2c1	i	i	nt	i	73.8	i
COc1ccccc1-c1ccc([C@@H]2[C@H](CO)N(C(=O)C3CC3)C23CN(C(C)=O)C3)cc1	nt	nt	i	nt	nt	nt
Cc1ccc(OCc2ccc(C(=O)NN)o2)c([N+](=O)[O-])c1	nt	nt	i	nt	i	i
CCOC(=O)COc1ccc(S(=O)(=O)NCc2ccncc2)cc1	i	i	nt	i	nt	nt
COc1ccccc1-c1ccc([C@@H]2[C@H](C#N)N[C@@H]2CO)cc1	i	nt	i	i	nt	nt
O=C(O)c1cc(N/N=C/c2ccc(N3CCOCC3)cc2)ccc1Cl	i	i	i	i	37	i
SMILES	esBAF inh	MITF TRPM1 HTS	ERAP1 HTS inh	Cneo AK release	Wnt act	HIV Env fusion
O=C(CSC(=S)N1CCCC1)c1ccccc1	i	i	i	i	45	i
C[C@H]1CN([C@@H](C)CO)C(=O)Cc2cc(NC(=O)Cn3cnnn3)ccc2O[C@H]1CN(C)Cc1ccc(-c2ccccc2)cc1	i	nt	i	i	nt	nt
CCC(=O)N1C[C@H](C)[C@H](OC)CN(C)C(=O)c2cc(NC(=O)NC(C)C)ccc2OC[C@@H]1C	i	nt	i	i	nt	nt
O=C(c1cc(-c2ccc(F)cc2)on1)N1CCCCCC1	i	138	i	i	i	i
O=C(Nc1cccc(NC(=O)c2cccs2)c1)c1ccco1	nt	nt	nt	nt	nt	i
CNC[C@H]1OCCCC[C@H](C)Oc2ccc(NC(=O)Cc3ccccc3)cc2C(=O)N([C@H](C)CO)C[C@@H]1C	i	nt	i	108	nt	i
Cc1noc(C)c1NC(=O)N[C@@H]1CC[C@@H](CC(=O)Nc2ccc(-c3ccccc3)cc2)O[C@H]1CO	i	nt	i	i	nt	i
C[C@H]1CCCCO[C@H](CN(C)C(=O)Nc2ccc(C(F)(F)F)cc2)[C@@H](C)CN([C@@H](C)CO)C(=O)c2cc(NC(=O)c3ccccc3)ccc2O1	i	nt	i	i	nt	75[16.7 µM]
C[C@H]1CCCCO[C@H](CN(C)Cc2ccc(C(F)(F)F)cc2)[C@@H](C)CN([C@@H](C)CO)C(=O)c2cc(NC(=O)Nc3ccc(F)cc3)ccc2O1	i	nt	i	i	nt	57.6[16.7 µM]
O=C(COc1cccnc1[N+](=O)[O-])Nc1cccc(Br)c1	63	i	i	i	i	i
COc1ccc(NC(=O)N(C)C[C@@H]2OCCCC[C@H](C)Oc3ccc(NC(=O)Cc4ccccc4)cc3C(=O)N([C@H](C)CO)C[C@@H]2C)cc1	i	nt	i	i	nt	i
C[C@@H]1CCCCO[C@@H](CN(C)C(=O)Nc2ccccc2)[C@H](C)CN([C@H](C)CO)C(=O)c2cc(NC(=O)Nc3ccc(F)cc3)ccc2O1	i	nt	i	i	nt	i
Cc1cccc(OCCCC(=O)Nc2ccc(S(N)(=O)=O)cc2)c1	i	i	i	i	36	i
COC(=O)c1c(NC(=O)c2ccco2)sc(C(=O)Nc2ccc(F)cc2)c1C	nt	109.4	i	nt	i	nt
CC(C)(C)c1ccc(C(=O)NC(=S)NCc2ccco2)cc1	i	i	i	i	i	i
c1cc[n+](CCC[n+]2ccccc2)cc1	i	i	110	i	i	i
COc1cc(/C=C2/SC(=S)N(CC(=O)O)C2=O)ccc1OC(=O)c1ccco1	i	i	56	i	i	i
COC(=O)[C@]1(CO)N=C(c2ccc(OCCCO)cc2)O[C@@H]1c1ccccc1CN=[N+]=[N-]	nt	nt	i	i	nt	i
CCOC(=O)c1oc2nc3c(cc2c1N)CCCC3	i	nt	i	i	37	i
COc1cccc(/C=N/NC(=O)c2cccc(N3CCCC3=O)c2)c1	72.7	i	i	i	i	i
CCC(=O)N[C@H]1CC[C@@H](CCn2cc(C3CC3)nn2)O[C@H]1CO	i	nt	i	i	nt	i
Clc1ccc(-c2ncc3ccccn23)cc1	nt	i	i	nt	i	i
C[C@@H]1CCCCO[C@H](CN(C)C)[C@H](C)CN([C@H](C)CO)C(=O)c2cc(NC(=O)c3ccccc3)ccc2O1	i	nt	i	i	nt	i
COc1ccc(C(C(=O)NC2CCCCC2)N(C(=O)CCl)c2ccc(C)cc2)cc1 (stereo unspecified)	nt	i	i	nt	i	56
CCOC(=O)c1c(-c2ccc(-c3ccccc3)cc2)csc1NC(=O)CNCCN(C)C	i	i	i	85	i	i
Nc1ccc(C(=O)OCCc2ccccc2)cc1	i	101	i	i	60	i
COCC(=O)N1CC[C@@H]2[C@H]1c1cc(C#Cc3cccc(F)c3)ccc1N[C@@H]2CO	i	nt	i	i	nt	nt
Clc1ccc(-c2nc(-c3ccncc3)no2)c(Cl)c1	nt	nt	i	i	60	i
COc1ccc(/C=N/Nc2ccc(C(=O)O)cc2)cc1OC	i	i	i	i	33	i
